pIC50: −log10 of the molar value. Activity calls are given as the source filed them. The rule behind the calls is not given here.
Key:
MCF7 [1] = test: Induction of apoptosis in human MCF7 cells assessed as increase in late apoptotic cells at 0.5 to 4 uM after 36 hrs by Annexin V-FITC/propidium iodide double staining-based flow cytometry relative to control; type: functional
Summary of the method: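 Cells (1×10^5/well) are cultured 24 h, then treated in triplicate for 36 h at 0.5, 1.0, 2.0 or 4.0 μM. Vehicle is 1‰ DMSO in complete medium. Cells are stained with FITC-Annexin V and PI for 15 min in the dark and analysed by flow cytometry. Mean±SD of three independent experiments.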

MCF7 [2] = test: Cell cycle arrest in human MCF7 cells assessed as increase in accumulation at G2 phase after 48 hrs by propidium iodide staining-based flow cytometry; type: functional
Summary of the method: (§1)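 5×10^4 cells are seeded, incubated overnight, then treated 48 h. Cells are washed in cold PBS and fixed in 70% ethanol at −20 °C for 12 h. They are then stained with 100 µg/mL RNase plus 50 µg/mL PI in PBS, 37 °C for 30 min. DNA content is measured by flow cytometry.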

MCF7 [3] = test: Induction of apoptosis in human MCF7 cells assessed as peripherization of chromosome at 0.5 to 4 uM after 36 hrs by hoechst 33258 staining-based fluorescence microscopy; type: functional, cell-based
Summary of the method: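 Approximately 5×10^4 cells per well are exposed to 0, 0.5, 1.0, 2.0 or 4.0 μM for 36 h. Cells are PBS-washed and fixed in 4% paraformaldehyde for 30 min. They are stained with 20 μg/ml Hoechst 33258 for 15 min at room temperature in the dark, and nuclear morphology is examined by fluorescence microscopy.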

MCF7 [4] = test: Antiproliferative activity against human MCF7 cells after 72 hrs by MTT assay; type: functional, cell-based; details: MCF7, 72 h
Summary of the method: (§2)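 Cells in RPMI 1640 are seeded at 4,000 cells/well and held 24 h at 37 °C, 5% CO2. Medium is replaced with compound-containing medium (DMSO ≤0.25%) for 72 h at 37 °C. MTT read-out by absorbance at 570 nm. Quadruplicate wells, repeated three times; values are means of three independent experiments.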

MCF7 [5] = test: Cell cycle arrest in human MCF7 cells assessed as accumulation at G2 phase at 0.5 uM after 48 hrs by propidium iodide staining-based flow cytometry (reference value: 22.74%); type: functional; summary of the method: as §1
MCF7 [6] = test: Potency index, ratio of deguelin IC50 to test compound IC50 for human MCF7 cells; type: functional
Summary of the method: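 MTT assay on MCF-7 cells. Cells were seeded at 4,000/well and pre-incubated 24 h at 37 °C in humidified 5% CO2, then exposed to a range of compound concentrations for 72 h, with DMSO at no more than 0.25%. Absorbance was read at 570 nm, in quadruplicate, repeated three times. The IC50 for each test compound and for deguelin is the mean of three independent experiments, and the index is the deguelin IC50 divided by the compound IC50.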

MCF7 [7] = test: Cell cycle arrest in human MCF7 cells assessed as accumulation at G1 phase at 1 uM after 48 hrs by propidium iodide staining-based flow cytometry (reference value: 60.61%); type: functional; summary of the method: as §1
MCF7 [8] = test: Cell cycle arrest in human MCF7 cells assessed as accumulation at G1 phase at 0.5 uM after 48 hrs by propidium iodide staining-based flow cytometry (reference value: 60.61%); type: functional; summary of the method: as §1
NCI-H1299 [9] = test: Antiproliferative activity against human NCI-H1299 cells assessed as inhibition of cell growth at 10 uM after 72 hrs by MTT assay relative to control; type: functional; details: NCI-H1299, 72 h, read-out: GI; summary of the method: as §2
MCF7 [10] = test: Antiinvasive activity in human MCF7 cells assessed as number of invaded cells at 1 uM after 24 hrs by crystal violet dye-based transwell matrix penetration assay (reference value: 172.1 +/- 8.3); type: functional
[11] = target: Heat shock protein HSP90 (Homo sapiens) (UniProt P07900+P08238); test: Inhibition of monoclonal antibody binding to HSP90 (unknown origin) by immunoprecipitation-based Western blot analysis; type: protein assay
NCI-H1299 [12] = test: Antiproliferative activity against human NCI-H1299 cells assessed as inhibition of cell growth at 1 uM after 72 hrs by MTT assay relative to control; type: functional; details: NCI-H1299, 72 h, read-out: GI; summary of the method: as §2
[13] = target: Heat shock protein HSP 90-alpha (Homo sapiens, UniProt P07900); test: Inhibition of FITC-geldanamycin binding to recombinant human full-length C-terminal His-tagged HSP90alpha […] (1 to 732 residues) expressed in Escherichia coli after 1 hr by fluorescence polarization assay
A549 = test: Antiproliferative activity against human A549 cells after 72 hrs by MTT assay; type: functional, cell-based; details: A549, 72 h; summary of the method: as §2
MCF7 [14] = test: Antiinvasive activity in human MCF7 cells after 24 hrs by crystal violet dye-based transwell matrix penetration assay; type: functional, cell-based
Summary of the method: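 Matrigel-coated transwell invasion chambers, 1×10^4 cells seeded in the upper chamber, 37 °C for 24 h. Non-invaded cells are swabbed off. Invaded cells on the underside are fixed in 1% paraformaldehyde, stained with crystal violet and counted in ten random 200× fields per well. Result is the mean cells per field, from three independent experiments.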

MCF7 [15] = test: Cell cycle arrest in human MCF7 cells assessed as accumulation at S phase at 2 uM after 48 hrs by propidium iodide staining-based flow cytometry (reference value: 16.64%); type: functional; summary of the method: as §1
MCF7 [16] = test: Cell cycle arrest in human MCF7 cells assessed as accumulation at G2 phase at 2 uM after 48 hrs by propidium iodide staining-based flow cytometry (reference value: 22.74%); type: functional; summary of the method: as §1
MCF7 [17] = test: Induction of apoptosis in human MCF7 cells assessed as decrease in Bcl-xL expression at 1 to 4 uM after 48 hrs by Western blot analysis

In the case of `COc1cc(OC)c(OC)cc1CC(=O)c1ccc2c(c1OC)C=CC(C)(C)O2`, the Activity (MCF7 [1]) was 13.6 - 71.8%, the Activity (MCF7 [2]) was “Dose-dependent effect” and the Activity (MCF7 [3]) was “Active”. The pIC50 (MCF7 [4]) was 5.60, the Activity (MCF7 [5]) was 19.51% and the “Ratio IC50” value (MCF7 [6]) was 3. It also gave an Activity (MCF7 [7]) of 55.26%, an Activity (MCF7 [8]) of 57.49% and an inhibition of growth at 10 µM (NCI-H1299 [9]) of 72.1%. For the same molecule, the Activity (MCF7 [10]) was 63.2, the inhibition [11] was “Dose-dependent effect” and the inhibition of growth at 1 µM (NCI-H1299 [12]) was 40.3%. The pIC50 [13] was 7.22, the pIC50 (A549) was 5.46 and the Activity (MCF7 [14]) was “Dose-dependent effect”. For the same molecule, the Activity (MCF7 [15]) was 19.64%, the Activity (MCF7 [16]) was 34.16% and the Activity (MCF7 [17]) was “Active”.

Reference: ChEMBL document CHEMBL4340510, “Design, synthesis, and biological evaluation of truncated deguelin derivatives as Hsp90 inhibitors” (Eur J Med Chem, 2019)
